≈ marks a conversion by molar mass, not a printed value.
Columns and labels:
Format in all cases: functional
Staphylococcus aureus [1] = assay: Ratio of MBC to MIC for inducibly erythromycin-resistant and methicillin resistant Staphylococcus aureus PU32 expressing i-ermA
Staphylococcus aureus [2] = assay: Antimicrobial activity against constitutively erythromycin resistant and methicillin resistant Staphylococcus aureus PU20 expressing c-ermC incubated in CAMHB medium for 20 hrs by two-fold microbroth dilution method; details: PU20, 20 h
In short: (§1)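 Purified fresh Staphylococcus isolate at about 5×10^5 CFU/ml final in CAMHB, 35 °C for 20 h. Each run included ATCC strains and reference antibiotics as QC, plus an antibiotic-free growth control.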

Streptococcus pyogenes [3] = assay: Antimicrobial activity against inducibly erythromycin resistant Streptococcus pyogenes 01-968 expressing i-ermA incubated in CAMHB medium for 20 to 24 hrs by two-fold microbroth dilution method
Streptococcus pneumoniae [4] = assay: Antimicrobial activity against mef-encoded erythromycin resistant Streptococcus pneumoniae PU09 incubated in CAMHB medium for 20 to 24 hrs by two-fold microbroth dilution method
Streptococcus pneumoniae [5] = assay: Bactericidal activity against erythromycin-susceptible Streptococcus pneumoniae ATCC 49619 assessed as reduction in colony formation incubated in CAMHB medium for 20 to 24 hrs followed by 24 hrs subculturing in the medium without test compound
Streptococcus pneumoniae [6] = assay: Ratio of MBC to MIC for erythromycin-susceptible Streptococcus pneumoniae ATCC 49619
Haemophilus influenzae [7] = assay: Bactericidal activity against azithromycin-susceptible Haemophilus influenzae ATCC 49247 assessed as reduction in colony formation incubated in HTM broth medium for 20 to 24 hrs followed by 24 hrs subculturing in the medium without test compound
Haemophilus influenzae [8] = assay: Ratio of MBC to MIC for azithromycin-susceptible Haemophilus influenzae ATCC 49247
Streptococcus pyogenes [9] = assay: Ratio of MBC to MIC for inducibly erythromycin resistant Streptococcus pyogenes 01-968 expressing i-ermA
Staphylococcus aureus [10] = assay: Antimicrobial activity against inducibly erythromycin-resistant and methicillin resistant Staphylococcus aureus PU32 expressing i-ermA incubated in CAMHB medium for 20 hrs by two-fold microbroth dilution method; details: PU32, 20 h; in short: as §1
Streptococcus pyogenes [11] = assay: Bactericidal activity against inducibly erythromycin resistant Streptococcus pyogenes 01-968 expressing i-ermA assessed as reduction in colony formation incubated in CAMHB medium for 20 to 24 hrs followed by 24 hrs subculturing in the medium without test compound
Staphylococcus aureus [12] = assay: Bactericidal activity against constitutively erythromycin resistant and methicillin-resistant Staphylococcus aureus PU20 expressing c-ermC assessed as reduction in colony formation incubated in CAMHB medium for 20 hrs followed by 24 hrs subculturing in the medium without test compound
Haemophilus influenzae [13] = assay: Antimicrobial activity against azithromycin-susceptible Haemophilus influenzae ATCC 49247 incubated in HTM broth medium for 20 to 24 hrs by two-fold microbroth dilution method
Staphylococcus aureus [14] = assay: Ratio of MBC to MIC for constitutively erythromycin resistant and methicillin-resistant Staphylococcus aureus PU20 expressing c-ermC
Streptococcus pneumoniae [15] = assay: Bactericidal activity against mef-encoded erythromycin resistant Streptococcus pneumoniae PU09 assessed as reduction in colony formation incubated in CAMHB medium for 20 to 24 hrs followed by 24 hrs subculturing in the medium without test compound
Streptococcus pneumoniae [16] = assay: Antimicrobial activity against erythromycin-susceptible Streptococcus pneumoniae ATCC 49619 incubated in CAMHB medium for 20 to 24 hrs by two-fold microbroth dilution method
Staphylococcus aureus [17] = assay: Bactericidal activity against inducibly erythromycin-resistant and methicillin resistant Staphylococcus aureus PU32 expressing i-ermA assessed as reduction in colony formation incubated in CAMHB medium for 20 hrs followed by 24 hrs subculturing in the medium without test compound
Streptococcus pneumoniae [18] = assay: Ratio of MBC to MIC for mef-encoded erythromycin resistant Streptococcus pneumoniae PU09
Moraxella catarrhalis [19] = assay: Ratio of MBC to MIC for erythromycin-susceptible Moraxella catarrhalis 13L332
Moraxella catarrhalis [20] = assay: Bactericidal activity against erythromycin-susceptible Moraxella catarrhalis 13L332 assessed as reduction in colony formation incubated in CAMHB medium for 20 hrs followed by 24 hrs subculturing in the medium without test compound
Moraxella catarrhalis [21] = assay: Antimicrobial activity against erythromycin-susceptible Moraxella catarrhalis 13L332 incubated in CAMHB medium for 20 hrs by two-fold microbroth dilution method; details: 13L332, 20 h
In short: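 Clinical isolates and ATCC strains, purified by plate activation and used fresh; inoculum about 5×10^5 CFU/ml final. Grown in CAMHB at 35 °C for 20 h.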

Compound	MIC (Staphylococcus aureus [2])	MIC (Streptococcus pyogenes [3])	MIC (Streptococcus pneumoniae [4])	MBC (Streptococcus pneumoniae [5])	Ratio (Streptococcus pneumoniae [6])	MBC (Haemophilus influenzae [7])	Ratio (Haemophilus influenzae [8])	Ratio (Streptococcus pyogenes [9])	MIC (Staphylococcus aureus [10])	MBC (Streptococcus pyogenes [11])	MBC (Staphylococcus aureus [12])	MIC (Haemophilus influenzae [13])	Ratio (Staphylococcus aureus [14])	MBC (Streptococcus pneumoniae [15])	MIC (Streptococcus pneumoniae [16])	MBC (Staphylococcus aureus [17])	Ratio (Streptococcus pneumoniae [18])	also measured
CC[C@H]1OC(=O)[C@H](C)[C@@H](OC(=O)CCNCCCc2ccc(-n3ccnc3)cc2)[C@H](C)[C@@H](O[C@@H]2O[C@H](C)C[C@H](N(C)C)[C@H]2O)[C@](C)(OC)C[C@@H](C)/C(=N\OC)[C@H](C)[C@H]2OC(=O)O[C@@]21C	64 µg/mL (≈ 71.1 µM)	16 µg/mL (≈ 17.8 µM)	4 µg/mL (≈ 4.44 µM)	4 µg/mL (≈ 4.44 µM)	2	256 µg/mL (≈ 284 µM)	1	2	64 µg/mL (≈ 71.1 µM)	32 µg/mL (≈ 35.6 µM)	> 256 µg/mL	256 µg/mL (≈ 284 µM)	>4	8 µg/mL (≈ 8.89 µM)	2 µg/mL (≈ 2.22 µM)	128 µg/mL (≈ 142 µM)	–	Ratio (Staphylococcus aureus [1]): 2
CC[C@H]1OC(=O)[C@H](C)[C@@H](OC(=O)CCNCCCCc2cccnc2)[C@H](C)[C@@H](O[C@@H]2O[C@H](C)C[C@H](N(C)C)[C@H]2O)[C@](C)(OC)C[C@@H](C)/C(=N\OC)[C@H](C)[C@H]2OC(=O)O[C@@]21C	256 µg/mL (≈ 302 µM)	64 µg/mL (≈ 75.4 µM)	2 µg/mL (≈ 2.36 µM)	4 µg/mL (≈ 4.71 µM)	4	256 µg/mL (≈ 302 µM)	2	2	128 µg/mL (≈ 151 µM)	128 µg/mL (≈ 151 µM)	256 µg/mL (≈ 302 µM)	128 µg/mL (≈ 151 µM)	1	4 µg/mL (≈ 4.71 µM)	1 µg/mL (≈ 1.18 µM)	> 256 µg/mL	2	–
CC[C@H]1OC(=O)[C@H](C)[C@@H](OCC#Cc2ccc(-c3ccccn3)s2)[C@H](C)[C@@H](O[C@@H]2O[C@H](C)C[C@H](N(C)C)[C@H]2O)[C@](C)(OC)C[C@@H](C)/C(=N\OC)[C@H](C)[C@H]2OC(=O)O[C@@]21C	256 µg/mL (≈ 304 µM)	8 µg/mL (≈ 9.5 µM)	8 µg/mL (≈ 9.5 µM)	16 µg/mL (≈ 19 µM)	4	–	–	8	> 256 µg/mL	64 µg/mL (≈ 76 µM)	256 µg/mL (≈ 304 µM)	–	1	16 µg/mL (≈ 19 µM)	4 µg/mL (≈ 4.75 µM)	> 256 µg/mL	2	Ratio (Moraxella catarrhalis [19]): 2; MBC (Moraxella catarrhalis [20]): 8 µg/mL (≈ 9.5 µM); MIC (Moraxella catarrhalis [21]): 4 µg/mL (≈ 4.75 µM)

— ChEMBL document CHEMBL4346684, “Synthesis and structure-bactericidal activity relationships of non-ketolides: 9-Oxime clarithromycin 11,12-cyclic carbonate featured with three-to eight-atom-length spacers at 3-OH” (Eur J Med Chem, 2019)
